Results on 25 compounds are retold here after ChEMBL document CHEMBL1140172, “5-N-methylated quindoline derivatives as telomeric g-quadruplex stabilizing ligands: effects of 5-N positive charge on quadruplex binding affinity and cell proliferation” (J Med Chem, 2008).

The structures appear in SMILES notation. Activity calls are given as the source filed them. The rule behind the calls is not given here. Some results are limits rather than exact numbers.

For orientation: IC50 means the point on the concentration scale where inhibition reaches its midpoint. As usually defined, the ΔTm is the shift of the melting midpoint relative to a reference.

A short description of assay [1]: Binding affinity to synthetic HTG21 telomere assessed as conversion of preformed hybrid-type G-quadruplex to antiparallel G-quadruplex structure at 5 uM in presence of K+ ions by CD spectroscopy. Summed up:
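CD on HTG21 at 5 µM strand in 10 mM Tris-HCl pH 7.4 with 100 mM KCl. Sample heated to 95 °C for 5 min, slowly cooled, held at 4 °C overnight. Titrated with 0–5 mol equiv compound. Scans from 230–450 nm at 25 °C, buffer baseline subtracted, at least three scans averaged.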

A short description of assay [2]: Inhibition of amplification of synthetic HTG21 telomere assessed as G-quadruplex stabilization by PCR. The essentials:
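PCR stop assay with HTG21 and its partial complementary oligonucleotide (10 pmol each), 0.16 mM dNTP, 2.5 U Taq and test compound. Program: 94 °C for 3 min, then 30 cycles of 94/58/72 °C for 30 s each. Products run on 15% native PAGE and silver stained. IC50 taken from band optical density as 50% inhibition of PCR.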

Assay [3] in a line: Binding affinity to synthetic HTG21 telomere assessed as change in G-qudraplex DNA melting temperature at 1 uM by FRET method.
The target of assay [4] is Telomerase reverse transcriptase (Homo sapiens, UniProt O14746). Put plainly: Inhibition of telomerase in human MCF7 cells by cell-free telomerase repeat amplification protocol assay. The essentials:
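Modified TRAP using 100 ng of MCF-7 extract in 20 mM Tris-HCl pH 8.0 with 63 mM KCl, 1.5 mM MgCl2, 1 mM EGTA, 50 µM dNTPs, primers TSG4/TS/CXext/NT and a TSNT internal control. Compound or water added, 30 min elongation at 30 °C, then 30 PCR cycles. Read-out by 10% native PAGE with silver stain; TelIC50 from band optical density.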

A short description of assay [5]: Binding affinity to synthetic HTG21 telomere by competition dialysis method. Summed up: (§1)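 Competition dialysis, Tris-HCl 10 mM pH 7.4 with 100 mM NaCl. Each nucleic acid (0.5 mL, 45 µM monomeric unit) in a 1000 MWCO dialysis unit, all dialyzed together against a common ligand solution for 24 h at room temperature. DNA samples brought to 1% SDS. Total ligand in each tube and free ligand in dialysate read by absorbance (425 or 415 nm). Bound = total − free.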

The nature of assay [6]: Binding affinity to synthetic Pu27 oligonucleotide by competition dialysis method. Summed up:
as §1

The nature of assay [7]: Binding affinity to synthetic HT7 oligonucleotide by competition dialysis method. The essentials:
as §1

Assay [8] in a line: Binding affinity to synthetic [d(T2AG3)] oligonucleotide by NMR spectroscopy. Summed up:
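1H NMR titration at 25 °C of HPLC-purified d(T2AG3) at 0.5 mM in 90% H2O/10% D2O with 150 mM KCl and 25 mM potassium phosphate pH 7.0. Watergate water suppression; imino proton shifts monitored.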

Assay [9] can be described thus: Binding affinity to synthetic [d(T2AG3)] oligonucleotide assessed as increase in DNA melting temperature by NMR spectroscopy. Summed up: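 1H NMR thermal denaturation of d(T2AG3) at 0.5 mM in 90% H2O/10% D2O with 150 mM KCl and 25 mM potassium phosphate pH 7.0. Spectra recorded every 5 °C from 25–90 °C after 15 min equilibration at each step, Watergate water suppression.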

For assay [10], the system named is HL-60. The experiment in a line: Decrease in telomere length in human HL60 cells at 0.06 uM after 16 days by telomeric restriction fragment length assay. The format is functional, cell-based. The essentials:
(§2)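 Cells were reseeded every 4 days with continuous compound or 0.1% DMSO for 16 days. Genomic DNA was cut with HinfI/RsaI and run on 0.8% agarose. It was then Southern blotted and probed with a DIG-labelled telomeric repeat probe, detected by anti-DIG alkaline phosphatase chemiluminescence to give TRF length.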

In assay [11] the test system is HL-60. The experiment in a line: Decrease in telomere length in human HL60 cells at 0.03 uM after 16 days by telomeric restriction fragment length assay. The class given is functional, cell-based. Summed up: as §2
The subject of assay [12] is CA46. Put plainly: Decrease in telomere length in human CA46 cells at 0.06 uM after 16 days by telomeric restriction fragment length assay. The format is functional, cell-based. The essentials:
as §2

In assay [13] the test system is HL-60. Put plainly: Cytotoxicity against human HL60 cell after 48 hrs by MTT assay. The format is functional, cell-based. To be noted: HL-60, 48 h. Summed up: (§3)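 MTT assay: cells seeded at 1.0 × 10^3 per well in RPMI-1640 with 10% FBS and exposed to a range of ligand concentrations for 48 h at 37 °C, 5% CO2. MTT added for 4 h, formazan dissolved in DMSO, OD read at 570 nm. Each dose run in triplicate; IC50 from mean OD versus concentration curves.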

The test system of assay [14] is CA46. Put plainly: Cytotoxicity against human CA46 cell after 48 hrs by MTT assay. The format is functional, cell-based. The settings on record: CA46, 48 h. The essentials: as §3
On the technique in general: Tetrazolium assays rely on reduction of a dye to a coloured formazan, in cell work by metabolically active cells.

Assay [15] has as its system HL-60. Put plainly: Growth inhibition in human HL60 cells at 0.06 uM after 12 days. The class given is functional, cell-based. Summed up: (§4)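 Long-term culture: 1.0 × 10^5 cells per flask with ligand at 0.03 or 0.06 µM, or 0.1% DMSO. Every 4 days cells were counted and reseeded at 1.0 × 10^5 with fresh treatment, for 16 days. Each point done three times.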
For assay [16], the system named is HL-60. Put plainly: Growth inhibition in human HL60 cells assessed as increase in population doubling time at 0.03 uM. The class given is functional, cell-based. Summed up: as §4
Assay [17] relates to CA46. The experiment in a line: Growth inhibition in human CA46 cells at 0.06 uM after 12 days. The class given is functional, cell-based. The essentials: as §4
Assay [18] deals with CA46. Put plainly: Growth inhibition in human CA46 cells assessed as increase in population doubling time at 0.03 uM. The format is functional, cell-based. The essentials: as §4
For assay [19], the system named is HL-60. Put plainly: Induction of senescence in human HL60 cells at 0.06 uM administered continuously for 16 days by senescence-associated beta-galactosidase assay. The class given is functional, cell-based. Summed up: (§5)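 Cells were treated continuously with 0.06 µM ligand or 0.1% DMSO for 16 days. They were fixed in 2% formaldehyde/0.2% glutaraldehyde for 15 min at room temperature, washed in PBS, and stained overnight at 37 °C with 1 mg/mL X-Gal stain solution.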

Assay [20] has as its system CA46. The experiment in a line: Induction of senescence in human CA46 cells at 0.06 uM administered continuously for 16 days by senescence-associated beta-galactosidase assay. The class given is functional, cell-based. Summed up:
as §5

Sequence of Telomerase reverse transcriptase (O14746 whole entry): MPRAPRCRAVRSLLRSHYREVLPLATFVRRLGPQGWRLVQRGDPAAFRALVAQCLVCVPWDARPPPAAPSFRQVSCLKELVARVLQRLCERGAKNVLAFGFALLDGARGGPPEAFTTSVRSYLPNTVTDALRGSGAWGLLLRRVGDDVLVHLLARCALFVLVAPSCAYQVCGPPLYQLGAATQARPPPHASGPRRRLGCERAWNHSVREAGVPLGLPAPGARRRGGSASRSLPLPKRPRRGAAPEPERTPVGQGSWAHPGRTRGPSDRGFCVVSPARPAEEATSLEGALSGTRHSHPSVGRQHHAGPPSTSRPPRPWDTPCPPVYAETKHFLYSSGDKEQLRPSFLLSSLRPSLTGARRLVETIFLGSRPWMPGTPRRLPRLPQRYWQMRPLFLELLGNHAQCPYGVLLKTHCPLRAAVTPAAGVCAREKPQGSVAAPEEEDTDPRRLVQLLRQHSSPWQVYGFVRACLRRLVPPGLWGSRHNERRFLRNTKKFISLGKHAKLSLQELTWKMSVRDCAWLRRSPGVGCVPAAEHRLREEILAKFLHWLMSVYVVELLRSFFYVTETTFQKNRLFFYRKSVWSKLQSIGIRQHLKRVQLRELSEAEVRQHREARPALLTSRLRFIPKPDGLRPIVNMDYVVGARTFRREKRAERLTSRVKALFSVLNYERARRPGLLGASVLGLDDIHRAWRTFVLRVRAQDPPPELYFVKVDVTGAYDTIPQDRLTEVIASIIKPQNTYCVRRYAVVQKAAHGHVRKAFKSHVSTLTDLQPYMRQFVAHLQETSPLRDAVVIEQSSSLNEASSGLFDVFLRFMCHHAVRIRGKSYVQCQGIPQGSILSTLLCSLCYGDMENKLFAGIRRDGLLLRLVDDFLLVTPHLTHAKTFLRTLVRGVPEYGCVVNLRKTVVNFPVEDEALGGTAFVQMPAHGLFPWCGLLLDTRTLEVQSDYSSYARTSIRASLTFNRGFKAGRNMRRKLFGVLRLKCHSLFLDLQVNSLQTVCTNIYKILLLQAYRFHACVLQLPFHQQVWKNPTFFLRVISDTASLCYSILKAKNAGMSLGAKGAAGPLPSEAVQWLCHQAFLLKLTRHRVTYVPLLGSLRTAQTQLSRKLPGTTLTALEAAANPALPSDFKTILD

On to `CN(C)CCNc1c2ccccc2[n+](C)c2c1[nH]c1c(F)cc(F)cc12`, for which the outcome in assay [1] was Active. Moreover, the half-maximal inhibitory concentration (IC50) in [2] was > 20 µM. Besides, the ΔTm in [3] stood at 11 °C.
With `CCN(CC)CCNc1c2ccccc2[n+](C)c2c1[nH]c1ccccc12`, the result in assay [1] was Active. In assay [2], the IC50 turned out to be 12 µM. For the same compound, the shift in melting temperature (ΔTm) in [3] was 12 °C.
For the compound `CCN(CC)CCNc1c2ccccc2[n+](C)c2c1[nH]c1c(F)cc(F)cc12`, the outcome in [1] was Active. In addition, the IC50 in [2] amounted to 15 µM. For the same compound, the shift in melting temperature (ΔTm) in assay [3] worked out at 11 °C.
For the compound `CCN(CC)CCCNc1c2ccccc2[n+](C)c2c1[nH]c1c(F)cc(F)cc12`, the result in [1] was Active. The IC50 in [2] stood at 5.5 µM; in assay [4] it was 0.27 µM. Moreover, in [3], the shift in melting temperature (ΔTm) worked out at 15 °C.
Consider `C[n+]1c2ccccc2c(NCCN2CCOCC2)c2oc3ccccc3c21`, for which the result in [1] was Active. In [2], the IC50 was > 20 µM. Besides, the ΔTm in [3] worked out at 9 °C.
For `C[n+]1c2ccccc2c(NCCCO)c2oc3ccccc3c21`, in that order: “Active”, > 20 µM and 10 °C.
With `CCN(CC)CCNc1c2ccccc2[n+](C)c2c1[nH]c1ccc(F)cc12`, in [1], the outcome was Active. The IC50 in assay [2] was 18 µM. Further, in [3], the thermal shift (ΔTm) worked out at 12 °C.
`CN(C)CCCNc1c2ccccc2nc2c1[nH]c1ccccc12`: the half-inhibitory concentration (IC50) was > 20 µM in assay [2] and 0.63 µM in assay [4]. The thermal shift (ΔTm) in assay [3] is 9 °C.
With `C[n+]1c2ccccc2c(NCCCN2CCOCC2)c2[nH]c3ccccc3c21`, in [1], the outcome was Active. The half-inhibitory concentration (IC50) in assay [2] is > 20 µM. Moreover, the ΔTm in [3] stood at 12 °C.
For `C[n+]1c2ccccc2c(NCCO)c2[nH]c3ccccc3c21`, in that order: “Active”, > 20 µM and 5 °C.
Turning to `CN(C)CCNc1c2ccccc2[n+](C)c2c1[nH]c1ccc(F)cc12`, the result in [1] was Active. Besides, in [2], the IC50 was 13 µM. For the same compound, the shift in melting temperature (ΔTm) in assay [3] stood at 14 °C.
For `C[n+]1c2ccccc2c(NCCCO)c2[nH]c3ccccc3c21`, in that order: “Active”, > 20 µM and 7 °C.
Take `CN(C)CCCNc1c2ccccc2[n+](C)c2c1[nH]c1ccccc12`: the result in assay [1], in assay [5], in assay [6] and in assay [7] was Active. Moreover, the IC50 in [2] is 4.5 µM; in [4], 0.22 µM. For the same compound, in [3], the ΔTm was 17 °C.
Take `CN(C)CCCNc1c2ccccc2[n+](C)c2c1[nH]c1c(F)cc(F)cc12`: the outcome in assay [1] was Active. Besides, the 50% inhibitory concentration (IC50) was 9 µM in assay [2] and 0.4 µM in assay [4]. Also, the ΔTm in assay [3] was 15 °C.
On to `CN(C)CCNc1c2ccccc2[n+](C)c2c1oc1ccccc12`, for which the outcome in [1] was Active. Besides, in assay [2], the concentration for half-maximal inhibition (IC50) is 11.5 µM. Besides, in assay [3], the thermal shift (ΔTm) stood at 11 °C.
As for `CCN(CC)CCCNc1c2ccccc2[n+](C)c2c1[nH]c1ccc(F)cc12`, the outcome in assay [1] was Active. The IC50 in assay [2] was determined as 5 µM; in assay [4] it was 0.2 µM. Besides, the ΔTm in assay [3] was determined as 18 °C.
For `CN(C)CCCNc1c2ccccc2[n+](C)c2c1[nH]c1ccc(F)cc12`, the outcome in assay [1], in assay [8], in [10], in assay [11], in [12] and in [15] was Active. Further, the result in assay [16], in assay [17], in assay [18], in assay [19] and in assay [20] was Active. Also, the half-inhibitory concentration (IC50) is 8 µM in [2], 0.31 µM in [4], 1.21 µM in [13] and 1.36 µM in assay [14]. In addition, the ΔTm is 25 °C in assay [9] and 14 °C in [3].
Regarding `CCN(CC)CCCNc1c2ccccc2[n+](C)c2c1[nH]c1ccccc12`, the result in assay [1] was Active. The IC50 in assay [2] is 5.1 µM; in [4], 0.16 µM. Besides, the ΔTm in assay [3] stood at 19 °C.
Consider `C[n+]1c2ccccc2c(NCCN2CCOCC2)c2[nH]c3ccccc3c21`, for which, in assay [1], the outcome was Active. The IC50 in [2] is > 20 µM. Moreover, in assay [3], the ΔTm was 10 °C.
For `C[n+]1c2ccccc2c(NCCCN2CCOCC2)c2oc3ccccc3c21`, in that order: “Active”, 18 µM and 13 °C.
With `CN(C)CCNc1c2ccccc2[n+](C)c2c1[nH]c1ccccc12`, the result in assay [1] was Active. In addition, in assay [2], the IC50 worked out at 10.3 µM. In addition, the ΔTm in assay [3] came out at 13 °C.
For `CCN(CC)CCNc1c2ccccc2[n+](C)c2c1oc1ccccc12`, in that order: “Active”, 13 µM and 12 °C.
The corresponding values for `C[n+]1c2ccccc2c(NCCO)c2oc3ccccc3c21` are “Active”, > 20 µM and 4 °C.
On to `CN(C)CCCNc1c2ccccc2[n+](C)c2c1oc1ccccc12`, for which the outcome in [1] was Active. The figures for the IC50 in [2] and in [4] were 6.1 µM and 0.37 µM, respectively. In addition, in assay [3], the ΔTm was 14 °C.
As for `CCN(CC)CCCNc1c2ccccc2[n+](C)c2c1oc1ccccc12`, the outcome in [1] was Active. For the same compound, the IC50 in assay [2] was 5.7 µM. Also, the ΔTm in assay [3] amounted to 15 °C.
